Compounds with a hit are over-represented: about 2.3% of the library has one in this group of screens.
PAD4 inh – human PAD4 inhibitors, primary screen, biochemical, fluorescence polarization, 1536-well format | Protein-arginine deiminase type-4 (Homo sapiens), Q9UM07 | 330,000 compounds, 0.41% hits | recombinant PAD4, RCA probe fluorescence polarization | inhibition, % at 6.36 µM | AID 485272, 2010;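 active means percent inhibition above a cutoff equal to the mean of all tested compounds plus 3 SD, cut at about 15% in these data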;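 further: 0% = PAD4 with RCA probe and DMSO and 100% = probe without PAD4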
Fam108B inh – mouse Fam108B serine hydrolase inhibitors, primary screen, counter-screen for RBBP9 inhibitor project, biochemical, fluorescence polarization; AID 1947, 2009; 300,000 compounds, 0.33% hits; inhibition, % at 9.51 µM; recombinant Fam108B, FP-Rh probe fluorescence polarization;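 active means inhibition above the screen mean inhibition plus 3 SD, computed separately per campaign, cut at about 18% in these data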;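 further: inhibitors lower polarization as less probe binds the enzyme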
RBBP9 inh – human RBBP9 inhibitors, primary screen, biochemical, fluorescence polarization, FP-Rh probe, HTS; 220,000 compounds, 0.2% hits; recombinant RBBP9; AID 1515, 2009; Serine hydrolase RBBP9 (Homo sapiens), O75884; inhibition, % at 7.94 µM;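 active means inhibition above the campaign mean of all tested compounds plus 3 SD, cut at about 14% in these data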;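 further: plate controls were DMSO wells with RBBP9 for no effect and wells lacking RBBP9 protein for full effect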
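Controls: DMSO-treated enzyme wells and wells lacking RBBP9 | Material: RBBP9 protein | Technique: Fluorescence polarization | Replication: Single well per compound, no replicates | Buffer or medium: Tris-NaCl-Pluronic buffer, pH 8.0 | Timing: 30 min compound preincubation, 45 min probe labeling, 25 °C | Read-out basis: Percent inhibition from mP, scaled between DMSO and no-protein wells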
PME-1 inh – PME-1 inhibitors via competitive probe labeling, primary screen, biochemical, fluorescence polarization, FP-Rh probe, HTS | Protein phosphatase methylesterase 1 (Homo sapiens), Q9Y570 | 320,000 compounds, 0.53% hits | recombinant PME-1 | inhibition, % at 5.9 µM | AID 2130, 2009;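 active means inhibition above the campaign mean of all compounds plus 3 SD, cut at about 26% in these data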;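 further: competitive labeling of PME-1 active site by serine hydrolase directed probe; 0% = PME-1 with DMSO and 100% = wells lacking PME-1 enzyme; inhibitors block probe labeling so polarization falls and inhibition rises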
Target sequence (Q9Y570 whole entry, looked up): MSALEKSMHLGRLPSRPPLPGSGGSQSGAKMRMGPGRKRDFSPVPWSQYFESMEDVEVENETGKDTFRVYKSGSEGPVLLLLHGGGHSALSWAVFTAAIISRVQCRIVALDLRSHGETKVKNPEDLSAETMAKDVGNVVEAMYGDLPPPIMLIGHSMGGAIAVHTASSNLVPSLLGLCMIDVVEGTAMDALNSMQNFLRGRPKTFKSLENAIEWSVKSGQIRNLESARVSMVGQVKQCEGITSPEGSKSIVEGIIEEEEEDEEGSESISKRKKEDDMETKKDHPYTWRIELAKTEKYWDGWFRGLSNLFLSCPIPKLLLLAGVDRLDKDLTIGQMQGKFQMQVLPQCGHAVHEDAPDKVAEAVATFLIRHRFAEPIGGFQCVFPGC
PRMT1 FP inh – PRMT1 methyltransferase inhibitors, primary screen, biochemical, fluorescence polarization. recombinant PRMT1, activity-based probe fluorescence polarization. inhibition, % at 2.79 µM. 370,000 compounds, 1.3% hits;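 active means inhibition above about 21% made by adding two undisclosed values, limit read from the data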
GSTO1 inh – inhibitors of recombinant GSTO1, primary screen, counter-screen for RBBP9 inhibitor project, biochemical, fluorescence polarization; inhibition, % at 5.96 µM; 300,000 compounds, 1.1% hits; activity-based probe fluorescence polarization; Glutathione S-transferase omega-1 (Homo sapiens), P78417; AID 1974, 2009;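 active means inhibition above the campaign mean inhibition plus 3 SD, cut at about 35% in these data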;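 further: 0% = GSTO1-1 with DMSO and 100% = wells lacking GSTO1-1 enzyme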
Target sequence (P78417 whole entry, looked up): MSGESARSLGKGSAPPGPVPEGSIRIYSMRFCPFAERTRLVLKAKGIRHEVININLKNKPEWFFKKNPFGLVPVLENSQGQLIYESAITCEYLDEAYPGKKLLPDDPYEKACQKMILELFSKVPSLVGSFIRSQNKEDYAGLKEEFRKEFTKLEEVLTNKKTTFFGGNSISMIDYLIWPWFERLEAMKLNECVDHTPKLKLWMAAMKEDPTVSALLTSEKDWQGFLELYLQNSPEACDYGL
PRMT1 inh conf – PRMT1 methyltransferase inhibitors, confirmation, biochemical, fluorescence polarization, triplicate | AID 687036, 2013 | recombinant His-PRMT1, activity-based probe fluorescence polarization | inhibition, % at 2.79 µM | shares compounds with PRMT1 FP inh | 3,300 compounds, 42% hits;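 active means mean inhibition across replicates above the hit cutoff derived for the earlier primary screen, cut at about 22% in these data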
Starred values were filed as active, the others as inactive; . = no result shown.

SMILES | PAD4 inh | Fam108B inh | RBBP9 inh | PME-1 inh | PRMT1 FP inh | GSTO1 inh | PRMT1 inh conf
Cc1ccc(-c2nnc(SCC(=O)Nc3ccc(-c4nc5ccc(C)cc5s4)cc3)n2Cc2ccco2)cc1 | . | . | . | . | 34* | . | 22*
Cc1nc(NC(=O)COC(=O)CCS(=O)(=O)c2ccccc2Cl)c(Cl)cc1Cl | 5 | -1 | -4 | 6 | -2 | 2 | .
O=C1CCC(=O)N1c1ccccc1-c1ccccc1 | 2 | -4 | 0 | -3 | -4 | 2 | .
Cc1ccc(NC(=O)C2C3C=CC(O3)C2C(=O)O)c(C)c1 (stereo not drawn) | -1 | 0 | . | -3 | 37* | 1 | 5
CC(C)Oc1ccc(Br)cc1/C=N\NC(N)=S | 0 | 2 | -6 | -1 | 39* | -5 | 11
Cc1ccc(N=Cc2c(O)n(C)c(=O)n(C)c2=O)nc1 | -1 | 1 | -5 | -6 | 29* | 10 | -5
COCCn1c(SCCN2CCOCC2)nc2c1c(=O)[nH]c(=O)n2C | -3 | 4 | -2 | -2 | 38* | 4 | 40*
Cc1ccc(/C=N/n2cc(-c3ccccc3)[nH]c2=S)s1 | 2 | -1 | -11 | 4 | 28* | 7 | 16
N#Cc1c2nc3ccccc3nc2n2cc(NC(=O)c3ccc(F)cc3)ccc12 | . | . | -6 | . | 41* | . | 14
CC(O)c1nc(C(C)O)n(CC(=O)c2ccccc2)n1 (stereo not drawn) | -2 | 1 | . | 0 | 0 | 4 | .
O=C(NC(=S)NC1CCSC1=O)c1ccccc1Cl (stereo not drawn) | -1 | 0 | 4 | 1 | 26* | -12 | 1
Cc1cccc(NC(=O)CN2C(=O)N/C(=C/c3ccc(C)o3)C2=O)c1 | -5 | -8 | -2 | 4 | 65* | -4 | 50*
COc1ccc(-c2cc(C(=O)N3CCN(S(=O)(=O)c4ccccc4)CC3)[nH]n2)cc1 | -1 | -2 | . | 5 | 7 | 1 | .
Cc1ccc(S(=O)(=O)N2CCN(CC(=O)N/N=C/c3ccc(C)o3)CC2)cc1 | 1 | 0 | 2 | -2 | 2 | 2 | .
COc1cc(OC)c(OC)cc1CN1CCCC(C(=O)N2CCCC2)C1 (stereo not drawn) | -2 | -2 | . | -3 | 1 | 5 | .
Cc1ccccc1NS(=O)(=O)c1ccc2c(c1)oc(=O)n2C | 0 | 2 | . | 2 | 2 | 2 | .
CC(=O)Nc1ccc(C(=O)/C=C/c2ccco2)cc1 | -8 | -9 | -7 | -5 | 36* | 9 | 27*
Cc1ccc2cc(CN(Cc3ccc4c(c3)OCO4)Cc3nnnn3Cc3ccco3)c(=O)[nH]c2c1C | -5 | 0 | -8 | -10 | 61* | 2 | 5
O=C(NC1CCCCC1)C(c1ccccc1)n1c(=O)c(-c2cc3ccccc3[nH]2)nc2ccccc21 (stereo not drawn) | . | . | . | . | 1 | . | .
CCCCn1c(NC(=O)CC)c(C#N)c2nc3ccccc3nc21 | -4 | -3 | 0 | 2 | -1 | 8 | .
O=C1/C(=C/c2ccco2)SC(=S)N1CC1CCCO1 (stereo not drawn) | -3 | 2 | -3 | 6 | 35* | 12 | 6
Fc1cc(F)c(C2SCCN2C(=S)Nc2cccc(C(F)(F)F)c2)c(F)c1 (stereo not drawn) | 4 | -6 | -6 | -7 | 78* | -7 | 9
O=C(COC(=O)CNC(=O)c1ccco1)Nc1ncc(Cl)cc1Cl | -11 | . | . | -3 | 35* | . | 16
COc1ccccc1NC(=S)NCCc1ccc(S(N)(=O)=O)cc1 | 2 | -1 | -7 | -1 | -5 | 3 | .
CCN(CC)c1ccc(NC(=O)Nc2ccc(C(C)=O)cc2)cc1 | -8 | 5 | -5 | 22 | 2 | 1 | .
SMILES | PAD4 inh | Fam108B inh | RBBP9 inh | PME-1 inh | PRMT1 FP inh | GSTO1 inh | PRMT1 inh conf
Cn1c2ccccc2n2c(=O)c(=O)n(CC(=O)N3CCCc4ccccc43)nc12 | -1 | -2 | -1 | 3 | . | -3 | .
CCC(=O)c1cc2c(C)cc(=O)oc2c(C)c1OC(=O)C(C)C | -3 | 2 | -5 | -4 | -1 | 0 | .
O=C(CN1CCN(c2ccc(O)cc2)CC1)NC(c1ccccc1)c1ccccc1 | 4 | -1 | -2 | 11 | 25* | 7 | 8
C=CCc1c(C)[nH]c(=S)c(C#N)c1C | 5 | 2 | -8 | 0 | 32* | 4 | 53*
O=c1ccc2cc(O)c(O)cc2o1 | 2 | 0 | -10 | -5 | 32* | 12 | 3
CS(=O)(=O)c1ncc(Cl)c(C(=O)Nc2ccc3ccccc3c2)n1 | . | . | -6 | . | 50* | . | 35*
CC(=O)c1cccc(OCCCOc2cccc3cccnc23)c1 | -3 | -2 | . | 6 | -1 | -1 | .
O=c1[nH]sc2ccccc12 | . | . | -5 | . | 72* | . | 86*
CCN(C(=O)CSc1nnc(COc2ccccc2F)n1N)C1CCS(=O)(=O)C1 (stereo not drawn) | -4 | 8 | . | 4 | 1 | -1 | .
CCCCC1(C)Nc2ccccc2-c2nc3ccccc3n21 (stereo not drawn) | -7 | 2 | -10 | 6 | -3 | 15 | .
O=c1ccnc(SCn2nnc3ccccc3c2=O)[nH]1 | 3 | 3 | -3 | 2 | 44* | -1 | 0
CNC(=O)/C=C1\NC(C)(C)Cc2ccccc21 | -2 | -3 | -3 | 3 | 41* | -1 | 55*
O=c1c([N+](=O)[O-])c(Cl)c2ccccc2n1Cc1ccccc1 | . | . | . | . | 43* | . | 36*
COc1ccccc1NC(=O)c1ccc(CN(c2cc(Cl)ccc2C)S(=O)(=O)c2ccccc2)cc1 | -1 | -2 | 3 | -4 | 3 | 5 | .
CC1(C(=O)O)CCCN1C(=O)c1ccc(Cl)cc1Cl (stereo not drawn) | . | . | . | . | 4 | . | .
S=c1[nH]nc(-c2n[nH]c3c2CCC3)n1N=Cc1c2ccccc2cc2ccccc12 | . | . | . | . | 50* | . | 49*
Cc1cc(C)cc(NS(=O)(=O)c2ccc(NC(=S)NC(=O)c3cccs3)cc2)c1 | -1 | -44 | -38 | -60 | 0 | -14 | .
O=C(CSC1CC(=O)N(CCc2ccccc2)C1=O)Nc1ccc(Br)cc1 (stereo not drawn) | 0 | -2 | -7 | 5 | 20 | -5 | .
COC(=O)c1ccc2c(=O)[nH]c(COC(=O)CCC(=O)c3ccc(Cl)cc3)nc2c1 | -3 | -4 | . | -9 | 2 | -4 | .
CC1(OC(=O)CCc2ccccc2)C(=O)C=C2C=C(c3ccc(C#N)cc3)N(Cc3ccco3)C=C2C1=O (stereo not drawn) | -11 | 6 | . | 1 | 28* | 13 | 10
CC(C)(C)c1ccc(C(=O)N2CCN(c3nc4ccccc4o3)CC2)cc1 | 1 | -1 | 0 | -4 | -9 | -1 | .
